Screening data (PubChem BioAssay)
Rows were chosen to be rich in hits. Some 8.9% of all compounds tested hit in one or more screens of this group.
Dynein transport – blocks dynein driven cargo transport along microtubules; 3617.4 mouse cells, GR-EGFP nuclear translocation imaging; test concentration mostly 20 µM; stimulated with dexamethasone, 1 µM; active compounds read low; z-score, hits read low; actives 0.47% (n = 220,000);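 active = plate z-score of nuclear minus cytoplasmic receptor signal below a set negative limit, without overly bright fluorescence or cell loss, cut at about -3.5 in these data, passing the limit was not always enough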;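 also: z-score of nuclear minus cytoplasmic ring GR-EGFP intensity difference per well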
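Buffer or medium: Induction medium lacking tetracycline, stripped serum | Also added: Dexamethasone agonist, 1.0 µM final, for 30 min | Timing: 48 h induction, 1 h compound, 30 min dex at 37 °C | Detection: Formaldehyde fixation, Hoechst nuclear stain, 10x automated fluorescence imaging | Measure: Nuclear versus cytoplasmic GR-EGFP signal, averaged per well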
HSV replic up – HSV replication enhancement | maximum fold increase | HSV replication augmentation in cells, fold increase | actives 0.005% (n = 220,000); in the data active = maximum fold increase above about 1.5; inconclusive = no clear call, values can overlap the other calls; tested in PC3 cells
L major viab – reduces viability of Leishmania major promastigotes; actives 9% (n = 200,000); inhibition, % at 10 µM; resazurin fluorescence viability; in the data active = inhibition above about 50%;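 also: promastigotes grown with compound for 44 hours at 28 °C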
MT stabilize HCS – microtubule stabilizers in HeLa cells; HeLa tubulin immunostaining HCS, 24 h; share of cells brighter than vehicle mean+2SD; actives 0.83% (n = 200,000); % tubulin-high responders, % at 10 µM;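 active = plate Z-score above 3 for both tubulin-high and condensed-nucleus cell shares, with cell loss under 80%, at 10 µM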;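 also: anti alpha tubulin signal scored within the nucleus-defined area of each cell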
bCat nuc transl – modulators of beta-catenin nuclear translocation; HeLa beta-catenin nuclear translocation, immunofluorescence imaging; nuclear translocation activity, % at 5 µM; AID 1665; actives 0.3% (n = 190,000);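 active = nuclear translocation activity above 50% at 5 µM, with a well cell count of 50 or more; inconclusive = wells under 50 cells across six images, flagged as toxic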;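 also: per-cell ratio of nuclear to cytoplasmic median beta-catenin stain intensity; plate controls were DMSO negative control for no effect and GSK-3 inhibitor IX positive control for full effect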
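Test system: human HeLa cells, endogenous beta-catenin. Times: 24 h compound exposure, 37°C. Measured by: beta-catenin immunofluorescence imaging with DAPI.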
* = called active by the depositor; i = inactive; ? = inconclusive; . = not tested or not shown.

SMILES	Dynein transport	HSV replic up	L major viab	MT stabilize HCS	bCat nuc transl
N=c1n(Cc2ccccc2)c2ccccc2n1CC(O)COc1ccccc1 (stereo not given)	-1	i	100*	3	-5
Cn1cc(C(=O)C(=O)N2CCCc3ccccc32)c2ccccc21	-0.23	i	20	12*	1
CCOC(=O)c1cccnc1SCC(=O)N(CC)c1cccc(C)c1	0.25	i	91*	2	.
O=c1oc2ccccc2c2c1C(c1ccc(Cl)cc1)Nc1ccc3ccccc3c1-2 (stereo not given)	0.34	i	87*	1	-3
CCOc1ccc(/C=C/C(=O)Nc2ccc(C(N)=O)cc2)cc1OC	0.37	i	-8	3	-1
Cc1cc(C)nc(NC(=O)c2ccc([N+](=O)[O-])o2)n1	-0.76	i	56*	2	8
COc1ccc(-c2nnc3ccc(SCC(N)=O)nn23)cc1OC	-0.17	i	5	6	.
CC1CN(c2cc(-c3ccccc3)c3ccccc3n2)CC(C)O1 (stereo not given)	-0.28	i	100*	1	.
COc1cccc(-n2nc(-c3ccnn3-c3ccc(F)cc3)c(=O)n(C)c2=O)c1	0.29	i	52*	2	.
CN1CCN(C(=S)c2ccc([N+](=O)[O-])cc2)CC1	-0.25	i	66*	3	-2
Cc1cc(O)cc(C)c1Cl	.	i	.	.	.
Oc1c(CN2CCCCC2)cc(Br)c2cccnc12	-0.64	i	100*	7	3
Cc1ccccc1Cn1c(=N)n(CC(O)c2ccco2)c2ccccc21 (stereo not given)	-0.56	i	78*	2	0
COc1ccccc1NC(=O)N(Cc1cccs1)Cc1cc2cc3c(cc2[nH]c1=O)OCO3	-1.1	i	7	6	0
c1ccc2c(NCCCN3CCOCC3)c3ccccc3nc2c1	-0.67	i	100*	34*	1
O=C(CCc1ccc(S(=O)(=O)NC2CCCCC2)cc1)N(Cc1ccccc1)Cc1ccccc1	-0.34	i	21	2	0
Cc1nc(NCCCn2ccnc2)c2oc3ccccc3c2n1	-0.15	i	88*	3	0
CCOC(=O)CSc1nnc(-c2c[nH]c3ccccc23)n1CC	-0.86	i	-7	8	.
CC(C)C(=O)O/N=C(\N)c1ccccn1	2.1	i	2	6	-2
CCCC(=O)NC(=S)Nc1ccc(NC(=O)c2cccs2)cc1	-0.09	i	-2	2	-4
C=CCOc1ccc(C(=O)NC2CCCCC2)cc1	0.03	i	0	2	-2
Cn1cnnc1SCC(=O)N1c2ccccc2-c2c(ssc2=S)C1(C)C	.	.	.	.	-2
O=C(/C=C1\SC(=O)N(CC(=O)Nc2ccc(F)cc2)C1=O)Nc1ccc(Cl)cc1	-0.77	i	52*	2	-4
Cc1ccccc1OCC(=O)N/N=C/c1ccc(Sc2nc3ccccc3s2)o1	-0.58	i	7	2	.
COc1ccccc1N1CCN(C(=O)c2cc(N3C(=O)C4C5CCC(C5)C4C3=O)ccc2Cl)CC1 (stereo not given)	-0.16	i	89*	2	-1
SMILES	Dynein transport	HSV replic up	L major viab	MT stabilize HCS	bCat nuc transl
CC(C)c1ccc2c(c1)C1(NN=C(c3ccccc3)S1)C(=O)N2 (stereo not given)	-2	i	99*	1	0
Cc1sc2ncnc(N/N=C/c3ccccc3O)c2c1C	-0.023	i	100*	9	1
CCc1ccc(NC(=O)CSCc2nc(N)nc(Nc3ccccc3CC)n2)cc1	-0.14	i	8	3	2
CCOC(=O)c1c(NC(=O)c2ccccc2C)sc2c1CC(C)(C)OC2	-0.58	i	72*	1	-11
Fc1ccc(COc2ccc(Br)cc2CNCc2ccncc2)cc1	-0.24	i	97*	3	4
COc1ccc(N(C)S(=O)(=O)c2cccc(C(=O)OC(C(=O)Nc3cc(C)cc(C)c3)c3ccccc3)c2)cc1 (stereo not given)	-0.091	i	96*	3	.
COC(=O)c1cnn(-c2ccc(F)cc2F)c1/C=N/NC(=S)NC(C)(C)C	-0.21	i	.	.	-2
N#CNC(=Nc1cccc(C(F)(F)F)c1)SCc1ccc(C(=O)O)cc1	0.72	i	.	.	1
CSC(=NC#N)N1CCN(c2cccc(Cl)c2)CC1	0.37	i	27	2	.
CCOC(=O)c1cc2c(ccn2C)n1Cc1cc(C)ccc1C	-0.81	i	93*	2	0
Cc1cc(Cl)ccc1OCC(=O)N1CCCN(C(=O)COc2ccc(Cl)cc2C)CC1	0.17	i	92*	2	0
CCOC(=O)c1c(CSc2ccc(C)cc2)n(C)c2cc(Br)c(O)c(CN(C)C)c12	-1.5	i	71*	2	0
COC(=O)Nc1ccc2c(c1)N(C(=O)CCN1CCN3CCCC3C1)c1ccccc1S2 (stereo not given)	1.8	i	71*	5	-6
CCCCCn1c(SCCc2ccccc2)nc2c1c(=O)[nH]c(=O)n2C	2.9	i	3	1	-2
O=C(Cn1[nH]c(=O)c2ccccc2c1=O)NC1CCN(Cc2ccccc2)CC1	-0.33	i	69*	2	-4
COc1ccc2cc(S(=O)(=O)NCCCN3CCOCC3)ccc2c1	-0.11	i	89*	2	.
Nc1nnc(Cc2c[nH]c3ccccc23)s1	1.8	i	19	2	-5
COC(=O)c1c(-c2cccc3ccccc23)csc1NC(=O)Cc1ccc(OC)c(OC)c1	0.47	i	28	52*	.
CCc1cccc(CC)c1NC(=O)/C(C#N)=C/c1ccccc1C(F)(F)F	-0.72	i	97*	6	2
FC(F)(F)c1cc(-c2ccco2)nc(NCc2ccccc2)n1	-0.66	i	2	3	1
Cc1ccccc1-n1c(C)nnc1SCC(=O)NNC(=O)c1ccccc1	-0.039	i	-7	3	-1
Cc1ccc(CC(=O)O/N=C(\N)c2cccc([N+](=O)[O-])c2)cc1	0.48	i	80*	1	-2
CCOC(=O)CCc1c(C)nc(SCCCn2c(=O)[nH]c3ccccc32)c(C#N)c1C	-1.4	i	2	3	0
CCn1ncc([C@@H]2C[C@H]3CN(Cc4ccccc4C)C(=O)[C@]34CCCN24)c1C	-0.82	i	-1	1	1
COCCNC(=O)c1ccccc1NC(=O)Nc1ccccc1	0.44	i	-1	2	-1
CC(=O)CCc1ccc(OC(=O)c2cccnc2)cc1	-0.67	i	-1	3	-1
CCCN1C(=O)c2ccc(C(=O)Nc3nccs3)cc2C1=O	-0.44	i	-7	3	.
COC(=O)CSc1nnc(NC(=O)/C=C\c2ccc3c(c2)OCO3)s1	-0.32	i	100*	3	2
COc1ccc2cc3cc(C(=O)NCC4CCCO4)oc3nc2c1 (stereo not given)	-0.085	i	79*	2	.
